Data taken from ChEMBL document CHEMBL3603810, “Discovery of Potent and Selective RSK Inhibitors as Biological Probes” (J Med Chem, 2015).
Calls of active or inactive are those of the source. The calls are words filed in the database; no cut-off is given here.

What was measured:
[1] = molecular target: Ribosomal protein S6 kinase alpha-3 (Homo sapiens, UniProt P51812)
[2] = molecular target: Ribosomal protein S6 kinase alpha-3 (Mus musculus, UniProt P18654); test: Inhibition of RSK2 in mouse BAF cells expressing activated FGFR assessed as reduction of YB1 phosphorylation at Ser102 by electochemiluminescence assay; format: cell-based
Sequence of Ribosomal protein S6 kinase alpha-3 (Mus musculus, UniProt P18654) (P18654 whole entry): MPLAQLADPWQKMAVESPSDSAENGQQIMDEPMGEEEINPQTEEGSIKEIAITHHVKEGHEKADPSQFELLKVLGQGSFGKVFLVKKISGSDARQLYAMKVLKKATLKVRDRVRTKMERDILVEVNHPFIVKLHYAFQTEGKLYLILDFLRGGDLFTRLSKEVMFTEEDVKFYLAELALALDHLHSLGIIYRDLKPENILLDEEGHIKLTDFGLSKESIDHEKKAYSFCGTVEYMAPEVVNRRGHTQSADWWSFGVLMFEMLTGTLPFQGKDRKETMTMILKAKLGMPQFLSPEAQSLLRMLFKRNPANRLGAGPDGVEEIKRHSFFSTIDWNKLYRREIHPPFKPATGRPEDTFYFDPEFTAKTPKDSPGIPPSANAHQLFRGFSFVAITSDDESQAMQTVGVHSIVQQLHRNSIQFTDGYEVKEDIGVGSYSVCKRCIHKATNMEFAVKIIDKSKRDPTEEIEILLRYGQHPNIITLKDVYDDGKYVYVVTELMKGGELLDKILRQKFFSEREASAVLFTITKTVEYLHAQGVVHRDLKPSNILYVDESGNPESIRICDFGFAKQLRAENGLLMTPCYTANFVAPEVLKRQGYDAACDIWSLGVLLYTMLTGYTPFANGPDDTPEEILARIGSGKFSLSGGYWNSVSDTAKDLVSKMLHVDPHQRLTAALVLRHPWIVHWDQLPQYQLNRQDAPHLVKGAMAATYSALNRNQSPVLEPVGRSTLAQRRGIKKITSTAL
Outline: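 Cellular Ser102-phospho-YB1 ECL immunoassay in mouse BAF cells engineered to express activated FGFR. RIPA lysates are bound overnight at 4 °C to high-bind plates. Plates are blocked 2 h at rt with 10% BSA. Detection uses phospho-Ser102 YB1 antibody (1.3 μg/mL, 2 h rt), then sulfo-tag goat anti-rabbit antibody (0.5 μg/mL, 2 h rt), then MSD read buffer.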

[3] = molecular target: Serine/threonine-protein kinase PLK1 (Homo sapiens) (UniProt P53350); test: Binding affinity to DNA-tagged PLK (unknown origin) at 10 uM by qPCR analysis
Sequence of Serine/threonine-protein kinase PLK1 (Homo sapiens) (P53350 whole entry): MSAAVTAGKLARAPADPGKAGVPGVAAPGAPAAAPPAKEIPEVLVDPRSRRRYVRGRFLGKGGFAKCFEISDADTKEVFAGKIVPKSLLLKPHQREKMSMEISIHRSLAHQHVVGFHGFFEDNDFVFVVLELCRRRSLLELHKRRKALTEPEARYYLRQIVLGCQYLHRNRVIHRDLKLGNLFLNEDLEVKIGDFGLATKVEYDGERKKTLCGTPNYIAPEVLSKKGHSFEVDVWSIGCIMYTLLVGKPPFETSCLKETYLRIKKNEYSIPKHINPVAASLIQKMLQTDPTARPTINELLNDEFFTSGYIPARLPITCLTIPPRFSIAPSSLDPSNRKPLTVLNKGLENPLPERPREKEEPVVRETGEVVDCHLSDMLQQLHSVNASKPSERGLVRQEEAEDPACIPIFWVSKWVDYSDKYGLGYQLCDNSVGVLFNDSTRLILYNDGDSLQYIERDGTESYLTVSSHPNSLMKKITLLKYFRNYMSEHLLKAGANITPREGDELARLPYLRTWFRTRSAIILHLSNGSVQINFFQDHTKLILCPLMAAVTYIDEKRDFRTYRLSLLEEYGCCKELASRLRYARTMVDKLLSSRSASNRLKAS
Outline: (§1)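 Competitive binding panel (KinomeScan) run at 10 μM test concentration, 96 kinases in the panel, or 442 in the expanded panel. Results are reported as […], where smaller values mean stronger binding.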

[4] = molecular target: Ribosomal protein S6 kinase alpha-6 (Homo sapiens) (UniProt Q9UK32); test: Binding affinity to DNA-tagged RSK4 N-terminal kinase domain (unknown origin) assessed as level of protein captured on solid support at 10 uM by qPCR analysis relative to control; outline: as §1
Sequence of Ribosomal protein S6 kinase alpha-6 (Homo sapiens) (Q9UK32 whole entry, the tested form may be a part): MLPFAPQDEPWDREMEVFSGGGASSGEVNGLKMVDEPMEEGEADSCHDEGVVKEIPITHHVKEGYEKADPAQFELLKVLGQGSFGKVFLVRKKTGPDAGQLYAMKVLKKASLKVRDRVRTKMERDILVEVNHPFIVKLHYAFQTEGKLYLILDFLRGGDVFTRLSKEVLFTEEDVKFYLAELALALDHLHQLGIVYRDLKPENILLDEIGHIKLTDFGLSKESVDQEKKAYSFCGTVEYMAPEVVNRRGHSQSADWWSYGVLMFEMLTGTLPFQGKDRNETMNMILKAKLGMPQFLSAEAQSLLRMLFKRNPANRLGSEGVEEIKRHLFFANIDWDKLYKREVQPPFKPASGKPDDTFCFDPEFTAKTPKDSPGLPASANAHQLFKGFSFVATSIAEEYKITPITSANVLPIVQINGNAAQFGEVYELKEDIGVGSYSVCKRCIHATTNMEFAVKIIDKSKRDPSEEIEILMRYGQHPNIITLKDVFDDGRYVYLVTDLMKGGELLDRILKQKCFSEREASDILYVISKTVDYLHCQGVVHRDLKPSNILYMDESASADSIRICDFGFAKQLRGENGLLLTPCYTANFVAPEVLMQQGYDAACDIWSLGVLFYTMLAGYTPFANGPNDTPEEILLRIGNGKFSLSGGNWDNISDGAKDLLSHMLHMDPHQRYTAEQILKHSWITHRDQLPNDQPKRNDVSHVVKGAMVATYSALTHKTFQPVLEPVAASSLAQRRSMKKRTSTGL

[5] = molecular target: Ribosomal protein S6 kinase alpha-1 (Homo sapiens) (UniProt Q15418); test: Binding affinity to DNA-tagged RSK1 N-terminal kinase domain (unknown origin) assessed as level of protein captured on solid support at 10 uM by qPCR analysis relative to control; outline: as §1
Sequence of Ribosomal protein S6 kinase alpha-1 (Homo sapiens) (Q15418 whole entry, the tested form may be a part): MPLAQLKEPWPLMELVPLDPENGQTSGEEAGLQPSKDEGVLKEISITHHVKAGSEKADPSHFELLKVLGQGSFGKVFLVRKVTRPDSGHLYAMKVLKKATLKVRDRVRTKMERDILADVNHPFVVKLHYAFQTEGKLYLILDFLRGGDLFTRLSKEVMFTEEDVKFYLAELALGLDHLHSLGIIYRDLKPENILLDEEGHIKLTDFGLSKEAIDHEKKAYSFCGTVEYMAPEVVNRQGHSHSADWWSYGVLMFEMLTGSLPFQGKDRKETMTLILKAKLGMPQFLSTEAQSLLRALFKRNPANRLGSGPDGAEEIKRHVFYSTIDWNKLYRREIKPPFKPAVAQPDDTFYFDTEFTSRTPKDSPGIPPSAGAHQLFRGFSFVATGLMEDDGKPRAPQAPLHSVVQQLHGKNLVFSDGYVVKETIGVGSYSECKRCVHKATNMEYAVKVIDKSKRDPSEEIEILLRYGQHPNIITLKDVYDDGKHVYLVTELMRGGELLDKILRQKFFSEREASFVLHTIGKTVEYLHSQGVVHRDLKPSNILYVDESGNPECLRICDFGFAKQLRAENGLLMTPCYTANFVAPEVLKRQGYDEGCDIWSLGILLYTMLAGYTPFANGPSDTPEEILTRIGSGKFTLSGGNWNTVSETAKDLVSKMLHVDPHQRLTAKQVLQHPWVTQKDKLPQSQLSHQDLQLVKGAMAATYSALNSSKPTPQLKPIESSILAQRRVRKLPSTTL

[6] = molecular target: Ribosomal protein S6 kinase alpha-2 (Homo sapiens) (UniProt Q15349); test: Binding affinity to DNA-tagged RSK3 N-terminal kinase domain (unknown origin) assessed as level of protein captured on solid support at 10 uM by qPCR analysis relative to control; outline: as §1
Sequence of Ribosomal protein S6 kinase alpha-2 (Homo sapiens) (Q15349 whole entry, the tested form may be a part): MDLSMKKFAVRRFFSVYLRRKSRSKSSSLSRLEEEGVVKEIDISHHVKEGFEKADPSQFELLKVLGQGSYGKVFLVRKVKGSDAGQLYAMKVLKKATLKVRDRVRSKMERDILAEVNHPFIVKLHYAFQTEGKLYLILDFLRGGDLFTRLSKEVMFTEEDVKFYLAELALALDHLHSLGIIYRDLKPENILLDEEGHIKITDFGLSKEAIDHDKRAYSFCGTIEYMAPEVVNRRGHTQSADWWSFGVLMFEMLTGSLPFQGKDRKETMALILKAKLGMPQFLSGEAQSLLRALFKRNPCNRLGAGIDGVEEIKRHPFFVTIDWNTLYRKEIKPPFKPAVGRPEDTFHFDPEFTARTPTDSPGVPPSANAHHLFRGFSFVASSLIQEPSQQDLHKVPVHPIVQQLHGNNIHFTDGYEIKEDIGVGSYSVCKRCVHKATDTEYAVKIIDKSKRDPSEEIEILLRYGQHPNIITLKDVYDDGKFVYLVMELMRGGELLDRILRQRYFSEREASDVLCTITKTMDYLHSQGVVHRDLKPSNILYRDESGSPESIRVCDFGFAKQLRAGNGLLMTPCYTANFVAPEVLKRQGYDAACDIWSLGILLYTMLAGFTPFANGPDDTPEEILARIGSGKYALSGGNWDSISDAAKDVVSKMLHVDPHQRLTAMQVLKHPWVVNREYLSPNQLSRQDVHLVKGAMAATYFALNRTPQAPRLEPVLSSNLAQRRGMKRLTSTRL

[7] = Clearance in rat liver microsomes; format: ADME; settings: read-out: CLH
[8] = Clearance in iv dosed Sprague-Dawley rat; format: ADME, organism-based; settings: in vivo
Outline: (§2)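 Single-dose plasma pharmacokinetics in male Sprague-Dawley rats following intravenous administration.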

[9] = Plasma half life in iv dosed Sprague-Dawley rat; format: ADME, organism-based; outline: as §2
[10] = Volume of distribution at steady state in iv dosed Sprague-Dawley rat; format: ADME, organism-based; settings: in vivo, read-out: Vdss; outline: as §2
Caco-2 = test: Permeability across human Caco2 cells; format: ADME, cell-based

Sequence of Ribosomal protein S6 kinase alpha-3 (Homo sapiens, UniProt P51812) (P51812 whole entry): as the sequence (P18654 whole entry) above, with G45V counted along it

Structure (SMILES)	IC50 [1] [nM]	EC50 [2] [nM]	also measured
Oc1ccc(-c2ccncc2-c2cc(F)c(O)c(F)c2)cc1	50	6400	
Oc1ccc(-c2cn[nH]c2-c2ccccc2)cc1	2500	> 20000	
CNc1ncc(-c2cc(F)c(O)c(F)c2)c(-c2ccc(C)cc2)n1	13	690	
Oc1c(F)cc(-c2cnccc2C2CCNCC2)cc1F	2100	> 20000	
COc1ccc(-c2ccncc2-c2cc(F)c(O)c(F)c2)cc1	8	1100	
Oc1c(Cl)cc(-c2cnccc2-c2ccc(F)cc2)cc1Cl	4800	> 20000	
COc1cccc(-c2ccncc2-c2cc(F)c(O)c(F)c2)c1	46	5600	
Oc1c(F)cc(-c2cnccc2-c2ccc(N3CCNCC3)cc2)cc1F	6	140	
COc1ccc(-c2ccncc2-c2cc(F)c(O)c(F)c2)cn1	80	5300	
Oc1c(F)cc(-c2cnccc2-c2ccccc2)cc1F	60	4200	
Cc1cccc(-c2ccncc2-c2cc(F)c(O)c(F)c2)c1	32	4100	
CN1CCN(c2ccc(-c3ccncc3-c3cc(F)c(O)c(F)c3)cc2)CC1	5	340	microsomal CLint [7]: 170 µL/min/mg; clearance [8]: 166 mL/min/kg; half-life [9]: 13 min; Vd [10]: 1.6 L/kg
Oc1ccc(-c2ccncc2-c2ccc(O)cc2)cc1	180	9300	permeability (Caco-2): permeable
CC(C)c1ccncc1-c1cc(F)c(O)c(F)c1	780	> 20000	
CN1CCN(c2ccc(-c3cc(N)ncc3-c3cc(F)c(O)c(F)c3)cc2)CC1	6	440	
Oc1c(F)cc(-c2cnccc2-c2cccc(-c3cn[nH]c3)c2)cc1F	5	1100	
Oc1ccc(-c2[nH]ncc2-c2ccccc2)cc1	150	> 20000	
Nc1n[nH]c(-c2ccc(O)cc2)c1-c1ccccc1	53	3200	
Cc1ccc(-c2nc(NC(C)C)ncc2-c2cc(F)c(O)c(F)c2)cc1	23	1500	
Oc1c(F)cc(-c2cnccc2-c2cccc(N3CCOCC3)c2)cc1F	18	2300	
Cc1ccc(-c2ccncc2-c2cc(F)c(O)c(F)c2)cc1	7	1600	
CNC(=O)c1ccc(-c2ccncc2-c2cc(F)c(O)c(F)c2)cc1	20	2100	

Continued by falling EC50 [2], values first:

IC50 [1] [nM]	EC50 [2] [nM]	Structure (SMILES)	also measured
94	10400	Oc1c(F)cc(-c2cnccc2-c2ccc(F)cc2)cc1F	
24	2800	Oc1ccc(-c2cn[nH]c2-c2ccc(O)cc2)cc1	permeability (Caco-2): permeable
22	2500	CC(C)CNc1cc(-c2ccc(N3CCN(C)CC3)cc2)c(-c2cc(F)c(O)c(F)c2)cn1	
130	2200	Oc1c(F)cc(-c2cnccc2C2CCOCC2)cc1F	
6	1400	Oc1ccc(-c2cn[nH]c2-c2cc(F)c(O)c(F)c2)cc1	
4	1100	CN1CCN(c2cccc(-c3ccncc3-c3cc(F)c(O)c(F)c3)c2)CC1	
6	690	Cc1ccc(Nc2cc(-c3ccc(N4CCN(C)CC4)cc3)c(-c3cc(F)c(O)c(F)c3)cn2)cc1	
20	610	CC(C)Nc1ncc(-c2cc(F)c(O)c(F)c2)c(-c2ccc(N3CCN(C)CC3)cc2)n1	
14	580	CNc1cc(-c2ccc(N3CCN(C)CC3)cc2)c(-c2cc(F)c(O)c(F)c2)cn1	
	500	CC(C)CCN1c2nc(Nc3cc(F)c(O)c(F)c3)ncc2N(C)C(=O)[C@H]1C	Activity [3]: Active
4	490	NCCOc1cccc(-c2ccncc2-c2cc(F)c(O)c(F)c2)c1	
10	360	Cc1ccc(-c2nc(N)ncc2-c2cc(F)c(O)c(F)c2)cc1	
4	210	Oc1c(F)cc(-c2cnccc2-c2ccc(N3CCOCC3)cc2)cc1F	Activity [4]: 0%; Activity [3]: inactive; Activity [5]: 0%; Activity [6]: 0.05%
